Assay results of several laboratories.
Lines come from different studies, so protocols differ.
Target: G protein-coupled receptor kinase 4 (GRK4, Homo sapiens, UniProt P32298)

Structure (SMILES) | assay | setting | endpoint | value
Cc1noc([C@H]2C[C@@H](c3ccc(C(F)(F)F)cc3)CN(C(=O)N3CCS(=O)(=O)C3)C2)n1 | cell-free assay, competition with immobilised ligand | 1 µM | remaining binding | 99%
CS(=O)(=O)CCNCc1ccc(-c2ccc3ncnc(Nc4ccc(OCc5cccc(F)c5)c(Cl)c4)c3c2)o1 | cell-free assay | 0.5 µM | remaining signal | 90.3%
C[C@H](c1ccc(F)cc1)N(Cc1cccc(C(=O)O)c1)C(=O)c1cnc2ccccc2c1 | cell-free assay, competition with immobilised ligand | 1 µM | remaining binding | 100%
CN(C)C1CCN(CC#Cc2nn(C3CCCC3)c3nc(NCc4ccccc4)ncc23)C1 (stereo not shown) | enzyme activity, inhibitor, FRET | 1 µM | inhibition | 11%
COc1cc2c(N3CCN(C(=O)Nc4ccc(OC(C)C)cc4)CC3)ncnc2cc1OCCCN1CCCCC1 | cell-free assay | 0.5 µM | remaining signal | 106%
COc1cc2ncnc(Nc3ccc(Oc4ccccc4)cc3C)c2cc1OC | enzyme activity, inhibitor | 1 µM | inhibition | -2%
Cc1sc(C(=O)NC2COC2)cc1-n1cc(NC(=O)Nc2c(F)cccc2Cl)cn1 | enzyme activity, inhibitor | 10 µM | remaining activity | 113%
O=c1nc(-c2ccccn2)sc2ccccc12 | binding, competition with immobilised ligand | 1 µM | remaining binding | 100%
CC(C)(C)c1nc2c(s1)c1nc(N)ncc1c1ccc(NS(=O)(=O)c3c(F)cccc3F)c(F)c12 | enzyme activity, inhibitor, radiometric | 1 µM | remaining activity | 70%
O=C(N[C@H]1CCCCC/C=C\C2C[C@@]2(C(=O)O)NC(=O)[C@@H]2C[C@@H](Oc3ccncc3)CN2C1=O)OC1CCCC1 (stereo partly shown) | binding, competition with immobilised ligand | 1 µM | remaining binding | 80%
N#CCCc1ccc2c(c1)-c1[nH]c3ccc([N+](=O)[O-])cc3c1CC(=O)N2 | cell-free assay | 0.5 µM | remaining signal | 101%
CC(C)(O)[C@H]1CC[C@H](Nc2ccc3ncc(-c4cccc(C(F)(F)F)c4)n3n2)CC1 | enzyme activity, inhibitor | 1 µM | remaining activity | 96.5%
CCCS(=O)(=O)Nc1ccc(F)c(C(=O)c2c[nH]c3ncc(-c4ccc(Cl)cc4)cc23)c1F | enzyme activity, inhibitor | 1 µM | inhibition | < 10%
